Measured values as given in ChEMBL document CHEMBL4219240, “Syntheses and structure-activity relationships on antibacterial and anti-ulcerative colitis properties of quaternary 13-substituted palmatines and 8-oxo-13-substituted dihydropalmatines” (Bioorg Med Chem, 2018).
Values after ≈ are worked out from the molar mass of the structure shown. Active and inactive are the calls of the source. No cut-off for these calls is given here.

Experiments:
[1] = Induction of XBP1 promoter DNA activation in rat IEC-6 cells after 48 hrs by dual luciferase reporter gene assay; type: cell-based; details: IEC-6, 48 h
IEC-6 = experiment: Induction of XBP1 promoter DNA activation in rat IEC-6 cells at 10 uM after 48 hrs by dual luciferase reporter gene assay relative to control; type: cell-based
Escherichia coli = experiment: Antibacterial activity against clinical isolate of Escherichia coli after 24 hrs by twofold microdilution broth method; type: functional
Summary of the method: (§1)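 Clinical isolates grown in Mueller-Hinton broth at 37 °C; inoculum diluted in MHB to 10^6 CFU. Compounds from 20,000 µg/ml DMSO stocks, twofold serial dilution across ten wells, with medium-only and organism-only controls. Incubated 24 h in ambient air. MIC taken as the lowest concentration with no visible growth by eye. Three replicates.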

Staphylococcus aureus = experiment: Antibacterial activity against clinical isolate of Staphylococcus aureus after 24 hrs by twofold microdilution broth method; type: functional; summary of the method: as §1
Candida albicans = experiment: Antifungal activity against Candida albicans CMCC (F) 98001 after 24 hrs by twofold microdilution broth method; type: functional; details: CMCC (F) 98001, 24 h
Summary of the method: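 Strain CMCC(F) 98001 grown in Sabouraud dextrose broth at 25 °C; inoculum diluted in SDB to 10^6 CFU. Compounds from 20,000 µg/ml DMSO stocks, twofold serial dilution across ten wells, with medium-only and organism-only controls. Incubated 24 h. MIC read by eye as the lowest concentration with no visible growth. Three replicates.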

[2] = Cytotoxicity against rat IEC-6 cells assessed as cell survival at 10 uM after 72 hrs by MTT assay relative to control; type: cell-based; details: read-out: Survival
Summary of the method: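 IEC-6 intestinal epithelial cells were exposed to each compound at a fixed 10 µM for 72 h alongside an untreated blank control. Viability was read by MTT reduction and expressed as survival rate (SR). Compounds with SR between 70% and 100% were classed as noncytotoxic or hypocytotoxic.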

Mus musculus [3] = experiment: Antiulcerogenic activity in DSS-induced acute ulcerative colitis C57BL/6J mouse model assessed as colon contracture at 150 mg/kg, po qd administered for 7 days (reference value: 41.87%); type: functional
Mus musculus [4] = experiment: Inhibition of DSS-induced acute ulcerative colitis C57BL/6J mouse model at 150 mg/kg, po qd administered for 7 days relative to control; type: functional; details: 168 h
Mus musculus [5] = experiment: Antiulcerogenic activity in DSS-induced acute ulcerative colitis C57BL/6J mouse model assessed as regular arrangement of IEC cells at 150 mg/kg, po qd administered for 7 days by microscopic analysis; type: functional, organism-based
Summary of the method: (§2)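 Colitis induced by DSS in C57BL/6J mice. Agents given orally each day: test agents at 150 mg/kg as a suspension in 0.5% CMC-Na; sulfasalazine at 500 mg/kg. At study end, colon tissue was H&E stained and examined by light microscopy at ×100 for mucosal structure, epithelial cell arrangement, crypt damage, inflammatory infiltration and ulceration.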

Mus musculus [6] = experiment: Antiulcerogenic activity in DSS-induced acute ulcerative colitis C57BL/6J mouse model assessed as decrease in body weight at 150 mg/kg, po qd administered for 7 days (reference value: 23.96%); type: functional; design: scale not given: the % may be the effect or the level left
Mus musculus [7] = experiment: Antiulcerogenic activity in DSS-induced acute ulcerative colitis C57BL/6J mouse model assessed as colon macroscopic damage index at 150 mg/kg, po qd administered for 7 days (reference value: 4.13 +/- 0.78); type: functional
Mus musculus [8] = experiment: Antiulcerogenic activity in DSS-induced acute ulcerative colitis C57BL/6J mouse model assessed as recovery of polar arrangement of IEC cells at 150 mg/kg, po qd administered for 7 days by microscopic analysis; type: functional, organism-based; summary of the method: as §2
Mus musculus [9] = experiment: Antiulcerogenic activity in DSS-induced acute ulcerative colitis C57BL/6J mouse model assessed as decrease in body weight at 500 mg/kg, po qd administered for 7 days (reference value: 23.96%); type: functional; design: scale not given: the % may be the effect or the level left
Mus musculus [10] = experiment: Antiulcerogenic activity in DSS-induced acute ulcerative colitis C57BL/6J mouse model assessed as colon contracture at 500 mg/kg, po qd administered for 7 days (reference value: 41.87%); type: functional
Mus musculus [11] = experiment: Inhibition of DSS-induced acute ulcerative colitis C57BL/6J mouse model at 500 mg/kg, po qd administered for 7 days relative to control; type: functional; details: 168 h
Mus musculus [12] = experiment: Antiulcerogenic activity in DSS-induced acute ulcerative colitis C57BL/6J mouse model assessed as disappearance of inflammatory edema at 500 mg/kg, po qd administered for 7 days by microscopic analysis; type: functional, organism-based; summary of the method: as §2
Mus musculus [13] = experiment: Antiulcerogenic activity in DSS-induced acute ulcerative colitis C57BL/6J mouse model assessed as colon macroscopic damage index at 500 mg/kg, po qd administered for 7 days (reference value: 4.13 +/- 0.78); type: functional

Row | Structure (SMILES) | MIC (Escherichia coli) [µg/mL] | MIC (Staphylococcus aureus) [µg/mL] | MIC (Candida albicans) [µg/mL] | viability at 72 h, 10 µM [2] [%] | further results
1 | CCCCC(=O)c1c2[n+](cc3c(OC)c(OC)ccc13)CCc1cc(OC)c(OC)cc1-2.[Cl-] | > 250 | 125 | > 250 | 70 to 100 | EC50 [1]: 340 nM; fold change (FC) (IEC-6): 1.29
2 | COc1cc2c(cc1OC)-c1c(C(=O)NCc3ccccc3)c3ccc(OC)c(OC)c3c(=O)n1CC2 | > 250 | > 250 | > 250 | 70 to 100 | EC50 [1]: 834 nM; fold change (FC) (IEC-6): 1.2
3 | COc1cc2c(cc1OC)-c1c(C=O)c3ccc(OC)c(O)c3c(=O)n1CC2 | > 250 | > 250 | > 250 | 70 to 100 | 
4 | CCCCCNCc1c2n(c(=O)c3c(OC)c(OC)ccc13)CCc1cc(OC)c(OC)cc1-2 | > 250 | > 250 | > 250 | 70 to 100 | 
5 | CCOC(=O)CCCCCc1c2[n+](cc3c(OC)c(OC)ccc13)CCc1cc(OC)c(OC)cc1-2.[Cl-] | > 250 | 62.5 | > 250 | 70 to 100 | 
6 | CCCNCc1c2n(c(=O)c3c(OC)c(OC)ccc13)CCc1cc(OC)c(OC)cc1-2 | > 250 | > 250 | > 250 | 70 to 100 | 
7 | CCCCCCCNCc1c2n(c(=O)c3c(OC)c(OC)ccc13)CCc1cc(OC)c(OC)cc1-2 | > 250 | 125 (≈ 253 µM) | > 250 | 70 to 100 | 
8 | CCCCCCCCNCc1c2n(c(=O)c3c(OC)c(OC)ccc13)CCc1cc(OC)c(OC)cc1-2 | > 250 | 31.2 (≈ 61.4 µM) | 250 (≈ 491 µM) | 70 to 100 | 
9 | COc1cc2c(cc1OC)-c1c(C=O)c3ccc(OC)c(OC)c3c(=O)n1CC2 | > 250 | > 250 | > 250 | 70 to 100 | Activity (Mus musculus [3]): 29.24%; EC50 [1]: 135 nM; fold change (FC) (IEC-6): 1.41; inhibition in vivo at 150 mg/kg (Mus musculus [4]): 63.2%; Activity (Mus musculus [5]): Active; Activity (Mus musculus [6]): 5.92%; Activity_index (Mus musculus [7]): 2.25; Activity (Mus musculus [8]): Active
10 | CCCCCNC(=O)c1c2n(c(=O)c3c(OC)c(OC)ccc13)CCc1cc(OC)c(OC)cc1-2 | > 250 | > 250 | > 250 | 70 to 100 | EC50 [1]: 1000 nM; fold change (FC) (IEC-6): 1.21
11 | CCCNC(=O)c1c2n(c(=O)c3c(OC)c(OC)ccc13)CCc1cc(OC)c(OC)cc1-2 | > 250 | > 250 | > 250 | 70 to 100 | 
12 | CCOC(=O)Cc1c2[n+](cc3c(OC)c(OC)ccc13)CCc1cc(OC)c(OC)cc1-2.[Cl-] | > 250 | 250 | > 250 | 70 to 100 | 
13 | O=C(O)c1cc(/N=N/c2ccc(S(=O)(=O)Nc3ccccn3)cc2)ccc1O [SULFASALAZINE] |  |  |  |  | Activity (Mus musculus [9]): 6.01%; Activity (Mus musculus [10]): 28.22%; inhibition in vivo at 500 mg/kg (Mus musculus [11]): 55.2%; Activity (Mus musculus [12]): Active; Activity_index (Mus musculus [13]): 3.13
14 | CCOC(=O)c1c2[n+](cc3c(OC)c(OC)ccc13)CCc1cc(OC)c(OC)cc1-2.[Cl-] | > 250 | > 250 | > 250 | 70 to 100 | 
15 | CCOC(=O)CCCCCCCc1c2[n+](cc3c(OC)c(OC)ccc13)CCc1cc(OC)c(OC)cc1-2.[Cl-] | 250 | 7.81 | 62.5 | 70 to 100 | 
16 | CCOC(=O)CCCc1c2[n+](cc3c(OC)c(OC)ccc13)CCc1cc(OC)c(OC)cc1-2.[Cl-] | > 250 | 125 | > 250 | 70 to 100 | 

Row | Structure (SMILES) | MIC (Escherichia coli) [µg/mL] | MIC (Staphylococcus aureus) [µg/mL] | MIC (Candida albicans) [µg/mL] | viability at 72 h, 10 µM [2] [%] | further results
17 | COc1cc2c(cc1OC)-c1cc3ccc(OC)c(OC)c3c(=O)n1CC2 | > 250 | > 250 | > 250 | 70 to 100 | 
18 | CCOC(=O)CCCCc1c2[n+](cc3c(OC)c(OC)ccc13)CCc1cc(OC)c(OC)cc1-2.[Cl-] | > 250 | 125 | > 250 | 70 to 100 | 
19 | CCCCNCc1c2n(c(=O)c3c(OC)c(OC)ccc13)CCc1cc(OC)c(OC)cc1-2 | > 250 | > 250 | > 250 | 70 to 100 | 
20 | COc1cc2c(cc1OC)-c1c(C(C)=O)c3ccc(OC)c(OC)c3c[n+]1CC2.[Cl-] | > 250 | > 250 | > 250 | 70 to 100 | 
21 | COc1cc2c(cc1OC)-c1c(C(=O)O)c3ccc(OC)c(OC)c3c(=O)n1CC2 | > 250 | > 250 | > 250 | 70 to 100 | 
22 | CCOC(=O)CCCCCCc1c2[n+](cc3c(OC)c(OC)ccc13)CCc1cc(OC)c(OC)cc1-2.[Cl-] | > 250 | 15.6 | 125 | 70 to 100 | 
23 | CCCC(=O)c1c2[n+](cc3c(OC)c(OC)ccc13)CCc1cc(OC)c(OC)cc1-2.[Cl-] | > 250 | 250 | > 250 | 70 to 100 | EC50 [1]: 338 nM; fold change (FC) (IEC-6): 1.59
24 | CCC(=O)c1c2[n+](cc3c(OC)c(OC)ccc13)CCc1cc(OC)c(OC)cc1-2.[Cl-] | > 250 | > 250 | > 250 | 70 to 100 | EC50 [1]: 301 nM; fold change (FC) (IEC-6): 1.01
25 | CCCCCCCCCNCc1c2n(c(=O)c3c(OC)c(OC)ccc13)CCc1cc(OC)c(OC)cc1-2 | > 250 | 15.6 (≈ 29.9 µM) | 62.5 (≈ 120 µM) | 70 to 100 | 
26 | CCCCNC(=O)c1c2n(c(=O)c3c(OC)c(OC)ccc13)CCc1cc(OC)c(OC)cc1-2 | > 250 | > 250 | > 250 | 70 to 100 | 
27 | COc1cc2c(cc1OC)-c1cc3ccc(OC)c(OC)c3c[n+]1CC2.[Cl-] [PALMATINE CHLORIDE] | > 250 | 250 | > 250 | 70 to 100 | 
28 | COc1cc2c(cc1OC)-c1c(C(=O)NC3CC3)c3ccc(OC)c(OC)c3c(=O)n1CC2 | > 250 | > 250 | > 250 | 70 to 100 | EC50 [1]: 1000 nM; fold change (FC) (IEC-6): 1.36
29 | CCCCCCNCc1c2n(c(=O)c3c(OC)c(OC)ccc13)CCc1cc(OC)c(OC)cc1-2 | > 250 | 250 (≈ 520 µM) | > 250 | 70 to 100 | 
30 | CCCCCC(=O)c1c2[n+](cc3c(OC)c(OC)ccc13)CCc1cc(OC)c(OC)cc1-2.[Cl-] | 250 | 62.5 | > 250 | 70 to 100 | 
31 | C[C@H]1COc2c(N3CCN(C)CC3)c(F)cc3c(=O)c(C(=O)O)cn1c23.C[C@H]1COc2c(N3CCN(C)CC3)c(F)cc3c(=O)c(C(=O)O)cn1c23.O [LEVOFLOXACIN] | < 1.95 | < 1.95 | > 250 |  | 
